This passage reports MIC results from ChEMBL document CHEMBL1148855, “Synthesis and antibacterial activity of 4,5,6,7-tetrahydro-thieno[3,2-c]pyridine quinolones” (2007).

The structures appear in SMILES notation. Converted amounts (≈) assume the structure as drawn.

Holding throughout (format): functional
In assay [1] the test system is Staphylococcus aureus. As to the kind of experiment: Antibacterial activity against Staphylococcus aureus ATCC 25923 by micro-broth dilution method. A digest of the protocol: (§1)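 MIC taken as the lowest concentration giving 90% inhibition of bacterial growth. Determined by microbroth dilution following National Committee (NCCLS) guidance, with each value determined in triplicate.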
In general terms: In broth dilution the organism is exposed to a series of concentrations in liquid medium.

Assay [2] has as its system Streptococcus pneumoniae. As to the kind of experiment: Antibacterial activity against penicillin-resistant Streptococcus pneumoniae ATCC 700904 by micro-broth dilution method. In short, it runs like this: (§2)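 Microbroth dilution run per National Committee guidelines; MIC taken as the concentration giving 90% inhibition of bacterial growth. Tested within a broader panel of susceptible and resistant Gram-positive strains. Reported values come from triplicate determinations.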

For assay [3], the system named is Bacillus subtilis. As to the kind of experiment: Antibacterial activity against Bacillus subtilis ATCC 6633 by micro-broth dilution method. A digest of the protocol:
as §1

For assay [4], the system named is Enterococcus faecium. As to the kind of experiment: Antibacterial activity against vancomycin-resistant Enterococcus faecium ATCC 700221 by microbroth dilution method. A digest of the protocol:
as §2

For assay [5], the system named is Escherichia coli. As to the kind of experiment: Antibacterial activity against Escherichia coli ATCC 25922 by micro-broth dilution method. A digest of the protocol: as §1
Assay [6] has as its system Staphylococcus aureus. As to the kind of experiment: Antibacterial activity against methicillin-resistant Staphylococcus aureus ATCC 700699 by micro-broth dilution method. In short, it runs like this: as §2
The test system of assay [7] is Pseudomonas aeruginosa. As to the kind of experiment: Antibacterial activity against Pseudomonas aeruginosa ATCC 27853 by micro-broth dilution method. In short, it runs like this: as §1
Assay [8] relates to Enterococcus faecalis. As to the kind of experiment: Antibacterial activity against Enterococcus faecalis ATCC 14506 by microbroth dilution method. A digest of the protocol:
as §1

For assay [9], the system named is Staphylococcus aureus. As to the kind of experiment: Antibacterial activity against Staphylococcus aureus ATCC 33591 by micro-broth dilution method. A digest of the protocol:
as §1

The test system of assay [10] is Klebsiella pneumoniae. As to the kind of experiment: Antibacterial activity against Klebsiella pneumoniae ATCC 10031 by micro-broth dilution method. A digest of the protocol:
as §1

Assay [11] has as its system Enterococcus faecalis. As to the kind of experiment: Antibacterial activity against Enterococcus faecalis ATCC 29212 by micro-broth dilution method. A digest of the protocol: as §1
Assay [12] deals with Enterococcus faecalis. As to the kind of experiment: Antibacterial activity against vancomycin-resistant Enterococcus faecalis ATCC 700802 by micro-broth dilution method. In short, it runs like this:
as §2

Assay [13] concerns Staphylococcus epidermidis. As to the kind of experiment: Antibacterial activity against Staphylococcus epidermidis ATCC 12228 by micro-broth dilution method. In short, it runs like this:
as §1

Assay [14] relates to Staphylococcus aureus. As to the kind of experiment: Antibacterial activity against Staphylococcus aureus ATCC 33592 by micro-broth dilution method. A digest of the protocol: as §1
In assay [15] the test system is Staphylococcus aureus. As to the kind of experiment: Antibacterial activity against Staphylococcus aureus ATCC 29213 by micro-broth dilution method. A digest of the protocol:
as §1

Assay [16] relates to Staphylococcus aureus. As to the kind of experiment: Antibacterial activity against linezolid-resistant Staphylococcus aureus NRS 119 by microbroth dilution method. In short, it runs like this:
as §2

On to `COc1c(N2CCc3sc(Br)cc3C2)c(F)cc2c(=O)c(C(=O)O)cn(C3CC3)c12`, for which the MIC in assay [1] is 2 µg/mL (≈ 4.05 µM); in [2], 8 µg/mL (≈ 16.2 µM); in [3] it was not above 0.12 µg/mL; in assay [4], more than 16 µg/mL; in assay [5], 2 µg/mL (≈ 4.05 µM); in [6], more than 16 µg/mL. For the same compound, the MIC in assay [7] was more than 16 µg/mL; in assay [8] it was more than 16 µg/mL; in assay [9], 1 µg/mL (≈ 2.03 µM); in assay [10] it was 4 µg/mL (≈ 8.11 µM); in assay [11] it was 0.5 µg/mL (≈ 1.01 µM); in assay [12], more than 16 µg/mL. Also, the MIC in assay [13] was not above 0.12 µg/mL; in assay [14], 2 µg/mL (≈ 4.05 µM); in assay [15], 4 µg/mL (≈ 8.11 µM); in [16] it was more than 16 µg/mL.
Turning to `COc1c(N2CCc3sc(C=O)cc3C2)c(F)cc2c(=O)c(C(=O)O)cn(C3CC3)c12`, the MIC in assay [1] is not above 0.125 µg/mL; in assay [2], not above 0.12 µg/mL; in assay [3], not above 0.12 µg/mL; in assay [4], more than 16 µg/mL; in assay [5], 0.25 µg/mL (≈ 0.565 µM); in [6], 0.5 µg/mL (≈ 1.13 µM). The MIC in assay [7] is 8 µg/mL (≈ 18.1 µM); in [8] it was 2 µg/mL (≈ 4.52 µM); in [9], not above 0.12 µg/mL; in [10], not above 0.12 µg/mL; in assay [11] it was not above 0.12 µg/mL; in assay [12] it was 0.25 µg/mL (≈ 0.565 µM). The MIC in assay [13] was not above 0.12 µg/mL; in [14], not above 0.25 µg/mL; in [15], not above 0.125 µg/mL; in assay [16], not above 0.12 µg/mL.
Turning to `COc1c(N2CCc3sc([N+](=O)[O-])cc3C2)c(F)cc2c(=O)c(C(=O)O)cn(C3CC3)c12`, the MIC was 4 µg/mL (≈ 8.71 µM) in assay [1]; 0.5 µg/mL (≈ 1.09 µM) in assay [2]; not above 0.12 µg/mL in assay [3]; more than 16 µg/mL in [4]; 0.5 µg/mL (≈ 1.09 µM) in assay [5]; 16 µg/mL (≈ 34.8 µM) in assay [6]. Moreover, the MIC in assay [7] is 1 µg/mL (≈ 2.18 µM); in assay [8], more than 16 µg/mL; in [9] it was not above 0.12 µg/mL; in assay [10], 0.25 µg/mL (≈ 0.544 µM); in [11], not above 0.12 µg/mL; in assay [12], 16 µg/mL (≈ 34.8 µM). In addition, the MIC was 4 µg/mL (≈ 8.71 µM) in [13], 8 µg/mL (≈ 17.4 µM) in assay [14], 4 µg/mL (≈ 8.71 µM) in assay [15] and more than 16 µg/mL in assay [16].
In the case of `Nc1c(F)c(N2CCc3sccc3C2)c(F)c2c1c(=O)c(C(=O)O)cn2C1CC1`, the MIC in assay [1] is 4 µg/mL (≈ 9.58 µM); in [2], 2 µg/mL (≈ 4.79 µM); in [3], not above 0.12 µg/mL; in [4], more than 16 µg/mL; in assay [5] it was 0.25 µg/mL (≈ 0.599 µM); in assay [6], more than 16 µg/mL. The MIC in assay [7] was more than 16 µg/mL; in [8], more than 16 µg/mL; in [9], 4 µg/mL (≈ 9.58 µM); in assay [10], 4 µg/mL (≈ 9.58 µM); in [11], more than 16 µg/mL; in assay [12], 16 µg/mL (≈ 38.3 µM). The MIC in assay [13] is 16 µg/mL (≈ 38.3 µM); in assay [14] it was 4 µg/mL (≈ 9.58 µM); in assay [15], 8 µg/mL (≈ 19.2 µM); in assay [16], more than 16 µg/mL.

As a reminder, the MIC is the lowest concentration that inhibits growth of the organism. A higher MIC goes with a less susceptible organism.
